B1: NELF-E aptamer (parent)
chain: CCCAACGACUGCCGAGCGAGAUUACGCUUGAGCGCCCCACUGAGGAUGCCCACGGGCGAUUGGGGCACGG

Variants of: B1
Experiment: HiTS-RAP
Settings: with NELF-E (Drosophila)
In short: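 Kd came from weighted Hill fits to the first binding curve, with intensities normalised to sequencing intensity and averaged per sequence, keeping only fits whose variance was below 1,000,000. That curve was imaged on an Illumina GAIIx flowcell, where sequenced aptamer DNA templates with a T7 promoter and ter site had been transcribed in situ by T7 RNA polymerase and halted by GST-Tus (30 minutes, 37°C). Before each image, clusters equilibrated for 30 minutes at room temperature with NELF-E-mOrange at 0.064 to 1000 nM in HEPES binding buffer.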

| Variant | Kd |
| --- | --- |
| C13G G34A | 8.12 nM |
| C13G G34U | 5.43 nM |
| C13G G42A | 49 nM |
| C13G G42U | 5.35 nM |
| C13G G45U | 6.75 nM |
| C13G G48A | 11 nM |
| C13G G48U | 6.97 nM |
| C13G G54A | 13.8 nM |
| C13G G54U | 7.78 nM |
| C13G G55A | 6.77 nM |
| C13G G55C | 7.94 nM |
| C13G G55U | 7.38 nM |
| C13G G56A | 6.97 nM |
| C13G G56U | 4.87 nM |
| C13G G62A | 32.4 nM |
| C13G G62U | 7.22 nM |
| C13G G63A | 20.2 nM |
| C13G G63U | 7.98 nM |
| C13G G64A | 6.69 nM |
| C13G G64C | 5.83 nM |
| C13G G64U | 8.93 nM |
| C13G G65A | 5.31 nM |
| C13G G65U | 6.4 nM |
| C13G U22C | 4.85 nM |

| Variant | Kd |
| --- | --- |
| C13G U22G | 5.27 nM |
| C13G U23A | 5.32 nM |
| C13G U23C | 5.7 nM |
| C13G U23G | 5.29 nM |
| C13G U28A | 4.22 nM |
| C13G U28C | 8.82 nM |
| C13G U28G | 6.99 nM |
| C13G U29A | 4.9 nM |
| C13G U29C | 4.94 nM |
| C13G U29G | 4.95 nM |
| C13G U41A | 83.4 nM |
| C13G U41C | 64.2 nM |
| C13G U41G | 5.26 nM |
| C13G U47A | 11.8 nM |
| C13G U47G | 6.66 nM |
| C13G U60C | 8.4 nM |
| C13G U60G | 5.12 nM |
| C13G U61A | 38.3 nM |
| C13G U61C | 73.4 nM |
| C13G U61G | 7.74 nM |
| C13U | 4.41 nM |
| C13U A15U | 4.83 nM |
| C13U A19G | 6.42 nM |
| C13U A19U | 5 nM |

| Variant | Kd |
| --- | --- |
| C13U A24G | 5.12 nM |
| C13U A31G | 5.17 nM |
| C13U A39G | 7.82 nM |
| C13U A39U | 20.4 nM |
| C13U A52G | 3.79 nM |
| C13U A52U | 10.1 nM |
| C13U A67U | 3.81 nM |
| C13U C17G | 5.11 nM |
| C13U C17U | 4 nM |
| C13U C25G | 4.69 nM |
| C13U C37U | 7.46 nM |
| C13U C57U | 4.06 nM |
| C13U G14U | 5.39 nM |
| C13U G16U | 6.59 nM |
| C13U G20U | 7.13 nM |
| C13U G26A | 4.43 nM |
| C13U G34A | 6.99 nM |
| C13U G54A | 8.87 nM |
| C13U G55A | 5.87 nM |
| C13U G64A | 8.04 nM |
| C13U U22G | 5.14 nM |
| C13U U23G | 4.9 nM |
| C13U U28C | 6.27 nM |
| C13U U29G | 5.14 nM |

| Variant | Kd |
| --- | --- |
| C13U U41G | 5.56 nM |
| G14A | 4.94 nM |
| G14A A15C | 4.43 nM |
| G14A A15G | 6.1 nM |
| G14A A15U | 5.39 nM |
| G14A A19G | 5.88 nM |
| G14A A19U | 4.56 nM |
| G14A A21G | 6.08 nM |
| G14A A24G | 5.71 nM |
| G14A A31G | 5.95 nM |
| G14A A39G | 9.46 nM |
| G14A A39U | 31 nM |
| G14A A43G | 9.58 nM |
| G14A A52G | 4.13 nM |
| G14A A67G | 5.51 nM |
| G14A A67U | 6.56 nM |
| G14A C17G | 5.98 nM |
| G14A C17U | 5.62 nM |
| G14A C33U | 6.15 nM |
| G14A C51U | 7.06 nM |
| G14A C53U | 4.16 nM |
| G14A C57U | 6.72 nM |
| G14A G16A | 6.86 nM |
| G14A G16U | 6.52 nM |

| Variant | Kd |
| --- | --- |
| G14A G18A | 5.3 nM |
| G14A G20U | 5.9 nM |
| G14A G30A | 5.61 nM |
| G14A G54A | 12.4 nM |
| G14A G55U | 8.79 nM |
| G14A G63A | 12 nM |
| G14A U22C | 5.13 nM |
| G14A U22G | 5.03 nM |
| G14A U23G | 5.88 nM |
| G14A U28C | 7.17 nM |
| G14A U29A | 4.86 nM |
| G14A U29C | 4.73 nM |
| G14A U29G | 5.42 nM |
| G14A U41G | 5.69 nM |
| G14A U61A | 30.3 nM |
| G14C | 5.95 nM |
| G14C U29G | 5.67 nM |
| G14U | 5.68 nM |
| G14U A15G | 6.08 nM |
| G14U A15U | 6.94 nM |
| G14U A19G | 6.25 nM |
| G14U A19U | 7.38 nM |
| G14U A21G | 6.69 nM |
| G14U A21U | 6.73 nM |

| Variant | Kd |
| --- | --- |
| G14U A24G | 6.51 nM |
| G14U A31G | 7.27 nM |
| G14U A39G | 9.72 nM |
| G14U A39U | 32.5 nM |
| G14U A43G | 116 nM |
| G14U A43U | 84.4 nM |
| G14U A46G | 57.2 nM |
| G14U A52U | 15.8 nM |
| G14U A67G | 6.8 nM |
| G14U A67U | 6.23 nM |
| G14U C17G | 6.27 nM |
| G14U C17U | 6.1 nM |
| G14U C25G | 8.18 nM |
| G14U C25U | 7.71 nM |
| G14U C33U | 5.15 nM |
| G14U C35U | 10.1 nM |
| G14U C36U | 8.6 nM |
| G14U C37U | 21.2 nM |
| G14U C38U | 9.69 nM |
| G14U C40G | 9.9 nM |
| G14U C40U | 53.4 nM |
| G14U C57U | 5.72 nM |
| G14U G16A | 6.74 nM |
| G14U G16U | 7.62 nM |

| Variant | Kd |
| --- | --- |
| G14U G18A | 6.29 nM |
| G14U G18U | 7.17 nM |
| G14U G20A | 6.93 nM |
| G14U G20U | 6.93 nM |
| G14U G26A | 5.3 nM |
| G14U G26U | 6.16 nM |
| G14U G34A | 6.18 nM |
| G14U G34U | 5.16 nM |
| G14U G48A | 13.2 nM |
| G14U G54A | 12.6 nM |
| G14U G55A | 7.48 nM |
| G14U G55U | 9.69 nM |
| G14U G56A | 9.7 nM |
| G14U G56U | 7.18 nM |
| G14U G62A | 19.1 nM |
| G14U G63A | 11.9 nM |
| G14U G63U | 12.8 nM |
| G14U G64A | 6.6 nM |
| G14U G65A | 6.7 nM |
| G14U G65U | 8.73 nM |
| G14U U22C | 5.6 nM |
| G14U U22G | 6.53 nM |
| G14U U23G | 6.29 nM |
